According to ChEMBL document CHEMBL1123865, “Synthesis and antitumor activity of N-terminal proline-containing peptide-(chloroethyl)nitrosoureas” (J Med Chem, 1987):
Active and inactive are the calls of the source. The rule behind the calls is not given here. Peptide text beside a SMILES is read from it. * marks the point of attachment. Carbamoyl(2-ClEt,NO) = O=NN(CCCl)C(=O)*; Boc = CC(C)(C)OC(=O)*; For = O=C*

Legend:
[1] = Antitumor activity against L1210 Leukemia in mice expressed as 50% lethal dose was determined at 200 mg/kg; assay type: ADME, organism-based; set-up: dose 200 mg/kg; conditions: mouse, in vivo
[2] = Antitumor activity against L1210 Leukemia in mice expressed as 50% lethal dose was determined at a dose of 100 mg/kg; assay type: ADME, organism-based; set-up: dose 100 mg/kg; conditions: mouse, in vivo
L1210 [3] = test: Antitumor activity against L1210 Leukemia in mice at a dose of 100 mg/kg expressed as percent of increase in life span after day 60s was determined.; assay type: functional; conditions: Mus musculus
Outline: (§1)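 L1210 leukemia-bearing mice, 10 per group; controls got saline or solvent. Dose was dissolved in 0.2 mL DMSO, diluted to 10 mL with 0.9% NaCl, and given as one ip injection (0.1 mL/10 g body weight) 1 day after transplantation. %ILS = [(T − C)/C] × 100 from median survival days, treated versus untreated. Cures were counted on day 60 after transplantation.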

L1210 [4] = test: Antitumor activity against L1210 Leukemia in mice at a dose of 100 mg/kg was determined.; assay type: functional, Mus musculus
Outline: (§2)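 L1210 leukemia in mice, 10 per group, treated with one ip injection 1 day after tumor transplantation at 0.1 mL/10 g body weight. Dose was dissolved in 0.2 mL DMSO and diluted to 10 mL with 0.9% NaCl. Controls received saline or solvent. %ILS = [(T − C)/C] × 100, using median survival days. Cures were scored on day 60 post-transplant.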

L1210 [5] = test: Antitumor activity against L1210 Leukemia in mice at a dose of 100 mg/kg expressed as percent of increase in life span after day 60s was determined; no effect; assay type: functional, organism-based; set-up: dose 100 mg/kg; conditions: Mus musculus; outline: as §1
L1210 [6] = test: Antitumor activity against L1210 Leukemia in mice at a dose of 30 mg/kg expressed as percent of increase in life span after day 60s was determined; no effect; assay type: functional, organism-based; set-up: dose 30 mg/kg; conditions: Mus musculus; outline: as §1
L1210 [7] = test: Antitumor activity against L1210 Leukemia in mice at a dose of 130 mg/kg was determined.; assay type: functional, Mus musculus
[8] = Antitumor activity against L1210 Leukemia in mice expressed as 50% lethal dose was determined at a dose of 130 mg/kg; assay type: ADME, organism-based; set-up: dose 130 mg/kg; conditions: mouse, in vivo
L1210 [9] = test: Antitumor activity against L1210 Leukemia in mice at a dose of 30 mg/kg expressed as percent of increase in life span after day 60s was determined.; assay type: functional; conditions: Mus musculus; outline: as §1
L1210 [10] = test: Antitumor activity against L1210 Leukemia in mice at a dose of 200 mg/kg expressed as percent of increase in life span after day 60s was determined.; assay type: functional; conditions: Mus musculus; outline: as §1
L1210 [11] = test: Antitumor activity against L1210 Leukemia in mice at a dose of 30 mg/kg was determined.; assay type: functional, Mus musculus; outline: as §2
L1210 [12] = test: Antitumor activity against L1210 Leukemia in mice at a dose of 200 mg/kg was determined.; assay type: functional, Mus musculus; outline: as §2
L1210 [13] = test: Antitumor activity against L1210 Leukemia in mice at a dose of 200 mg/kg expressed as percent of increase in life span or the percent of surviving animals on day 60 was determined.; assay type: functional; conditions: Mus musculus, L1210, 1440 h; outline: as §1
L1210 [14] = test: Antitumor activity against L1210 Leukemia in mice at a dose of 50 mg/kg expressed as percent of increase in life span after day 60s was determined.; assay type: functional; conditions: Mus musculus; outline: as §1
L1210 [15] = test: Antitumor activity against L1210 Leukemia in mice at a dose of 50 mg/kg was determined.; assay type: functional, Mus musculus; outline: as §2

## CC(C)[C@H](NC(=O)[C@@H]1CCCN1C(=O)[C@H](CCCCNC(=O)OC(C)(C)C)NC(=O)[C@@H]1CCCN1C(=O)N(CCCl)N=O)C(N)=O ({Carbamoyl(2-ClEt,NO)}-PK(Boc)PV-NH2) [listing 1 of 2 here]
[1]
  LD50: 300 mg/kg

## NC(=O)C1CCCN1C(=O)N(CCCl)N=O (centres undefined)
[2]
  LD50: 140 mg/kg
L1210 [3]
  ILS at 100 mg/kg: 420%
L1210 [4]
  MED: 0.403 mmol/kg

## CC(C)[C@H](NC(=O)[C@@H]1CCCN1C(=O)[C@@H](N)CCCCNC=O)C(N)=O.Cl (H-Lys(For)-Pro-Val-NH2)
L1210 [5]
  ILS: inactive
L1210 [4]
  MED: 0.24 mmol/kg

## CC(C)[C@H](NC(=O)[C@@H]1CCCN1C(=O)[C@H](CCCCNOC(=O)C(C)(C)C)NC(=O)[C@@H]1CCCN1C(=O)N(CCCl)N=O)C(N)=O
L1210 [5]
  ILS: inactive
L1210 [6]
  ILS: inactive

## CC(C)[C@H](NC(=O)[C@@H]1CCCN1C(=O)N(CCCl)N=O)C(N)=O
[2]
  LD50: 150 mg/kg
L1210 [4]
  MED: 0.28 mmol/kg

## CC(C)[C@H](NC(=O)[C@@H]1CCCN1C(=O)[C@H](CCCCN)NC(=O)N(CCCl)N=O)C(N)=O.Cl
L1210 [7]
  MED: 0.25 mmol/kg
[8]
  LD50: 175 mg/kg

## CC(C)[C@H](NC(=O)[C@@H]1CCCN1C(=O)[C@H](CCCCNC=O)NC(=O)N(CCCl)N=O)C(N)=O
[1]
  LD50: 260 mg/kg
L1210 [9]
  ILS at 30 mg/kg: 70%
L1210 [10]
  ILS at 200 mg/kg: 190%
L1210 [11]
  MED: 0.059 mmol/kg
L1210 [3]
  ILS at 100 mg/kg: 110%
L1210 [12]
  MED: 0.4 mmol/kg
L1210 [4]
  MED: 0.2 mmol/kg

## CC(C)[C@H](NC(=O)[C@@H]1CCCN1C(=O)[C@H](CCCCNC(=O)N(CCCl)N=O)NC(=O)[C@@H]1CCCN1C(=O)N(CCCl)N=O)C(N)=O ({Carbamoyl(2-ClEt,NO)}-PK(Carbamoyl(2-ClEt,NO))PV-NH2)
[1]
  LD50: 220 mg/kg
L1210 [9]
  ILS at 30 mg/kg: 100%
L1210 [10]
  ILS at 200 mg/kg: 120%
L1210 [11]
  MED: 0.042 mmol/kg
L1210 [12]
  MED: 0.28 mmol/kg
L1210 [4]
  MED: 0.14 mmol/kg

## CC(C)[C@H](NC(=O)[C@@H]1CCCN1C(=O)[C@H](CCCCNC(=O)N(CCCl)N=O)NC(=O)N(CCCl)N=O)C(N)=O
[2]
  LD50: 250 mg/kg
L1210 [3]
  ILS at 100 mg/kg: 380%
L1210 [4]
  MED: 0.16 mmol/kg

## CC(C)[C@H](NC(=O)[C@@H]1CCCN1C(=O)[C@H](CCCCNC(=O)OC(C)(C)C)NC(=O)[C@@H]1CCCN1C(=O)N(CCCl)N=O)C(N)=O ({Carbamoyl(2-ClEt,NO)}-PK(Boc)PV-NH2) [listing 2 of 2 here]
L1210 [13]
  ILS at 200 mg/kg: 30%
L1210 [11]
  MED: 0.045 mmol/kg
L1210 [12]
  MED: 0.3 mmol/kg
L1210 [4]
  MED: 0.15 mmol/kg

## CC(C)[C@H](NC(=O)[C@@H]1CCCN1C(=O)[C@H](CCCCNC=O)NC(=O)[C@@H]1CCCN1C(=O)N(CCCl)N=O)C(N)=O ({Carbamoyl(2-ClEt,NO)}-PK(For)PV-NH2)
[1]
  LD50: 250 mg/kg
L1210 [10]
  ILS at 200 mg/kg: 80%
L1210 [14]
  ILS at 50 mg/kg: 40%
L1210 [3]
  ILS at 100 mg/kg: 80%
L1210 [15]
  MED: 0.083 mmol/kg
L1210 [12]
  MED: 0.32 mmol/kg
L1210 [4]
  MED: 0.16 mmol/kg
